Experimental data taken from ChEMBL document CHEMBL1123507, “Antipicornavirus activity of substituted phenoxybenzenes and phenoxypyridines” (J Med Chem, 1986).
Converted amounts (≈) assume the structure as drawn.

Assays:
Enterovirus [1] = assay: Lowest concentration to reduce viral effect by 50% or more against Rhinovirus (RV)-1A; type: functional
Method in brief: (§1)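 HeLa monolayers were seeded at (1.0-1.3) × 10^5 cells/well, grown 24 h at 36 °C in 5% CO2 to 60–75% cover, then refed with maintenance medium (1-2% heat-inactivated FCS) containing two-fold serial compound dilutions made from a 200 μg/mL stock in Me2SO/medium, with final Me2SO ≤0.1%. Cells were challenged with 10-100 TCID50 virus, and CPE was read microscopically at 48 and 72 h. MIC50 was the lowest concentration giving ≥50% CPE reduction versus virus control. Cytotoxicity was the lowest concentration causing cell death, a growth change or a morphology change in uninfected cultures.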

HeLa = assay: Cytotoxicity concentration in HeLa cells; type: cell-based; details: human; method in brief: as §1
Coxsackievirus [2] = assay: Lowest concentration to reduce viral effect by 50% or more against coxsackie virus A21; type: functional; method in brief: as §1
Enterovirus [3] = assay: Lowest concentration to reduce viral effect by 50% or more against Rhinovirus (RV)-2; type: functional; method in brief: as §1
Coxsackievirus [4] = assay: Ratio of the MIC50 of 6-(4-Nitro-phenoxy)-nicotinonitrile compared to compound obtained in the same test for coxsackie A21; type: functional
Method in brief: (§2)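 Relative activity was calculated as the MIC50 of the positive control 5-cyano-2-(4-nitrophenoxy)pyridine divided by the MIC50 of the test compound. Both were measured in parallel in the same HeLa CPE test (48/72 h microscopic reading) against RV-1A, RV-2 or coxsackievirus A21.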

Enterovirus [5] = assay: Ratio of the MIC50 of 6-(4-Nitro-phenoxy)-nicotinonitrile compared to compound obtained in the same test for Rhinovirus (RV)-2; type: functional; method in brief: as §2
Enterovirus [6] = assay: Ratio of the MIC50 of 6-(4-Nitro-phenoxy)-nicotinonitrile compared to compound obtained in the same test for Rhinovirus (RV)-1A; type: functional; method in brief: as §2

SMILES	MIC50 (Enterovirus [1]) [µM]	MIC50 (Coxsackievirus [2]) [µM]	MIC50 (Enterovirus [3]) [µM]	Toxicity (HeLa) [µM]	Relative activity (Coxsackievirus [4])	Relative activity (Enterovirus [5])	Relative activity (Enterovirus [6])
CS(=O)(=O)c1ccc(Oc2ccc(C(=O)c3ccccc3)cc2)cc1	> 284	0.88 (≈ 0.31 µg/mL)	142 (≈ 50 µg/mL)	> 284	5.9		
N#Cc1cc([N+](=O)[O-])ccc1Oc1ccccc1C(F)(F)F	> 324	32 (≈ 9.86 µg/mL)	3.9 (≈ 1.2 µg/mL)	32		3.3	
N#Cc1cc([N+](=O)[O-])ccc1Oc1ccc(C(=O)c2ccccc2)cc1	> 291	36.3 (≈ 12.5 µg/mL)	> 291	> 291	1.4		
CS(=O)(=O)c1cccnc1Oc1ccc(Cl)c(Cl)c1	79 (≈ 25.1 µg/mL)	157 (≈ 50 µg/mL)	157 (≈ 50 µg/mL)	157			
O=S(=O)(c1ccccc1)c1ccc(Oc2ccc(Cl)c(Cl)c2)cc1	1.6 (≈ 0.607 µg/mL)	1.6 (≈ 0.607 µg/mL)	1.6 (≈ 0.607 µg/mL)	3.3			
CS(=O)(=O)c1ccc(Oc2ccc(O)cc2)cc1	94.7 (≈ 25 µg/mL)	> 189	94.7 (≈ 25 µg/mL)	95			
CSc1ccc(Oc2ccc([N+](=O)[O-])cc2C#N)cc1	> 350	0.87 (≈ 0.249 µg/mL)	21.8 (≈ 6.24 µg/mL)	350	6	2.4	
CS(=O)(=O)c1ccc(Oc2ccc(C#N)cc2)cc1		11.4 (≈ 3.12 µg/mL)	45.8 (≈ 12.5 µg/mL)	183	2.3	0.56	
N#Cc1ccc(Oc2ccc(F)cc2)nc1	34 (≈ 7.28 µg/mL)	69 (≈ 14.8 µg/mL)		250	1.7		3.3
CC(=O)c1ccc(Oc2ccc(Cl)c(Cl)c2)cc1	2.2 (≈ 0.619 µg/mL)		2.2 (≈ 0.619 µg/mL)	49		11.8	11.8

Further lines, with some results ahead:

MIC50 (Enterovirus [1]) [µM]	MIC50 (Coxsackievirus [2]) [µM]	MIC50 (Enterovirus [3]) [µM]	SMILES	Toxicity (HeLa) [µM]	Relative activity (Coxsackievirus [4])	Relative activity (Enterovirus [5])	Relative activity (Enterovirus [6])
> 304	19 (≈ 6.25 µg/mL)	> 304	O=[N+]([O-])c1ccc(Oc2ccc(Cl)c(Cl)c2)c([N+](=O)[O-])c1	19			
> 379	23.7 (≈ 6.26 µg/mL)	> 379	N#Cc1ccccc1Oc1ccc(Cl)c(Cl)c1	379	1.1		
> 173	10.7 (≈ 3.09 µg/mL)	10.7 (≈ 3.09 µg/mL)	N#Cc1ccc(Oc2ccc(Cl)c(Cl)c2)c(C#N)c1	> 173	3.1	2.4	
> 292	> 292	18.3 (≈ 6.26 µg/mL)	CS(=O)(=O)c1ccc(Oc2ccc(Cl)c(Cl)c2)c(C#N)c1	292		2.8	
5 (≈ 1.28 µg/mL)	98 (≈ 25 µg/mL)		Nc1ccc(Oc2ccc(Cl)c(Cl)c2)nc1	88			4.1
10 (≈ 3.18 µg/mL)	157 (≈ 50 µg/mL)	39 (≈ 12.4 µg/mL)	CS(=O)(=O)c1cccc(Oc2ccc(Cl)c(Cl)c2)n1	157		0.66	2.6
3.7 (≈ 1.19 µg/mL)	15.6 (≈ 5.01 µg/mL)	3.7 (≈ 1.19 µg/mL)	CC(=O)Nc1ccc(Oc2ccc(Cl)c(Cl)c2)c(C#N)c1	62	1.7	3.5	3.5
15.7 (≈ 5.2 µg/mL)	> 151		Cc1cc(Oc2ccc(Cl)c(Cl)c2)ccc1S(C)(=O)=O	> 151		1.4	1.7
94 (≈ 24.9 µg/mL)	23.5 (≈ 6.23 µg/mL)	> 378	N#Cc1cccc(Oc2ccc(Cl)c(Cl)c2)n1	378	0.91		0.28
